Legend:
[1] = biological target: T1, Growth hormone secretagogue receptor type 1 (Homo sapiens, UniProt Q92847); assay: Activity at human GHS1a receptor expressed in CHO cells assessed as intracellular calcium mobilization relative to 0.1 uM ghrelin; format: functional, cell-based
[2] = biological target: T1, Growth hormone secretagogue receptor type 1; assay: Agonist activity at human GHS1a receptor expressed in CHO cells assessed as induction of intracellular calcium mobilization; format: functional, cell-based
In short: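 CHO cells transiently expressing hGHS-R1a via electroporation, Fluo-4AM loaded (1 µM, 1 h, 37 °C), calcium fluorescence read 60 s at ex 485/em 525 nm. EC50 from agonist dose-response curves, response as percentage of maximal signal from 10 µM ghrelin; triplicates, means of at least three experiments.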

[3] = biological target: T1, Growth hormone secretagogue receptor type 1; assay: Displacement of [125I-His9]ghrelin from human GHS1a receptor expressed in LLC PK1 cells; format: cell-based
In short: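 Membranes from LLC PK-1 cells transiently electroporated with hGHS-R1a (harvested about 48 h), 10 µg protein, incubated 60 min at 25 °C with 60 pM 125I-His9-ghrelin in Tris pH 7.3/MgCl2/EDTA/bacitracin buffer. Filtered, washed, gamma counted; nonspecific binding with 10 µM ghrelin. Triplicates, at least three experiments.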

T1 sequence (Q92847 whole entry): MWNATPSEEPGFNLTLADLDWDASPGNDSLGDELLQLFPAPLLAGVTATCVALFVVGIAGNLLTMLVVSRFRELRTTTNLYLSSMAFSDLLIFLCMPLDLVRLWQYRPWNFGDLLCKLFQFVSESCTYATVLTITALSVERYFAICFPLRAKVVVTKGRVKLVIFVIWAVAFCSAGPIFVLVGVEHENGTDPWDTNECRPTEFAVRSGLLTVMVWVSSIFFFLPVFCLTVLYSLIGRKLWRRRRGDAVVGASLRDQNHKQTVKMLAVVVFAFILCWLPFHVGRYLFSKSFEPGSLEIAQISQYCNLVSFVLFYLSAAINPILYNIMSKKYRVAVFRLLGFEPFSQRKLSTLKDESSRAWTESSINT

Structure (SMILES) | Activity [1] [%] | Activity ([2]; filed as partial agonist) | IC50 [3] [µM] | Activity ([2]; filed as agonist) | EC50 [2] [µM]
CC(C)(N)C(=O)N[C@H](Cc1c[nH]c2ccccc12)c1nnc(CCCc2c[nH]c3ccccc23)n1Cc1ccc(Br)cc1 | 25 | Partial agonist | – | – | –
CC(C)(N)C(=O)N[C@H](Cc1c[nH]c2ccccc12)c1nnc(CCc2c[nH]c3ccccc23)n1CC(c1ccccc1)c1ccccc1 | 62 | Partial agonist | 0.64 | – | –
CC(C)(N)C(=O)N[C@H](Cc1c[nH]c2ccccc12)c1nnc(CCc2c[nH]c3ccccc23)n1Cc1cccc2ccccc12 | 54 | Partial agonist | – | – | –
CC(C)(N)C(=O)N[C@H](Cc1c[nH]c2ccccc12)c1nnc(Cc2ccccc2)n1Cc1ccc(Br)cc1 | 16 | Partial agonist | 0.44 | – | –
CC(C)(N)C(=O)N[C@H](Cc1c[nH]c2ccccc12)c1nncn1CCc1c[nH]c2ccccc12 | – | – | 0.85 | – | –
COc1ccc(Cn2c(CCCc3c[nH]c4ccccc34)nnc2[C@@H](Cc2c[nH]c3ccccc23)NC(=O)C(C)(C)N)c(OC)c1 | 27 | Partial agonist | 0.75 | – | –
CC(C)(N)C(=O)N[C@H](Cc1c[nH]c2ccccc12)c1nnc(Cc2ccccc2)n1Cc1ccccc1 | 44 | Partial agonist | 0.5 | – | –
CC(C)(N)C(=O)N[C@H](Cc1c[nH]c2ccccc12)c1nnc(Cc2ccccc2)n1CCc1c[nH]c2ccccc12 | 95 | – | 0.7 | Agonist | –
CC(C)(N)C(=O)N[C@H](Cc1c[nH]c2ccccc12)c1nnc(Cc2ccccc2)n1Cc1cccc2ccccc12 | 78 | Partial agonist | – | – | –
CCc1ccc(Cn2c(CCc3ccccc3)nnc2[C@@H](Cc2c[nH]c3ccccc23)NC(=O)C(C)(C)N)cc1 | 26 | – | – | – | 0.011
CC(C)(N)C(=O)N[C@H](Cc1c[nH]c2ccccc12)c1nnc(CCc2ccccc2)n1Cc1cccc2ccccc12 | 40 | Partial agonist | 0.13 | – | –
CC(C)(N)C(=O)N[C@H](Cc1c[nH]c2ccccc12)c1nnc(CCCc2c[nH]c3ccccc23)n1Cc1cccc2ccccc12 | 62 | Partial agonist | 0.14 | – | –
CC(C)(N)C(=O)N[C@H](Cc1c[nH]c2ccccc12)c1nnc(Cc2ccccc2)n1Cc1ccc(F)cc1 | 60 | Partial agonist | – | – | –
CC(C)(N)C(=O)N[C@H](Cc1c[nH]c2ccccc12)c1nnc(CCc2c[nH]c3ccccc23)n1-c1ccccc1 | 91 | – | – | – | 0.041
CC(C)(N)C(=O)N[C@H](Cc1c[nH]c2ccccc12)c1nnc(Cc2c[nH]c3ccccc23)[nH]1 | – | – | 2.2 | – | –
COc1cccc(Cn2c(Cc3ccccc3)nnc2[C@@H](Cc2c[nH]c3ccccc23)NC(=O)C(C)(C)N)c1 | 50 | Partial agonist | – | – | –
Cn1c(CCc2c[nH]c3ccccc23)nnc1[C@@H](Cc1c[nH]c2ccccc12)NC(=O)C(C)(C)N | – | – | 0.58 | – | –
COc1cccc(Cn2c(CCc3c[nH]c4ccccc34)nnc2[C@@H](Cc2c[nH]c3ccccc23)NC(=O)C(C)(C)N)c1 | 63 | – | – | – | 0.004
Cn1c(Cc2c[nH]c3ccccc23)nnc1[C@@H](Cc1c[nH]c2ccccc12)NC(=O)C(C)(C)N | – | – | 1.7 | – | –
CC(C)(N)C(=O)N[C@H](Cc1c[nH]c2ccccc12)c1nnc(CCc2ccccc2)n1Cc1ccc([N+](=O)[O-])cc1 | 10 | – | > 1 | – | –
COc1ccc(Cn2c(Cc3c[nH]c4ccccc34)nnc2[C@@H](Cc2c[nH]c3ccccc23)NC(=O)C(C)(C)N)c(OC)c1 | – | – | 1 | – | –
CCCCCCn1c(CCCc2c[nH]c3ccccc23)nnc1[C@@H](Cc1c[nH]c2ccccc12)NC(=O)C(C)(C)N | 32 | Partial agonist | – | – | –
CC(C)(N)C(=O)N[C@H](Cc1c[nH]c2ccccc12)c1nnc(CCc2c[nH]c3ccccc23)n1Cc1ccc(F)cc1 | 59 | – | – | – | 0.21

From ChEMBL document CHEMBL1143012, “Synthesis and pharmacological in vitro and in vivo evaluations of novel triazole derivatives as ligands of the ghrelin receptor. 1” (J Med Chem, 2007)
